Screening data (PubChem)
Hits are enriched below; roughly 1.3% of the tested compounds scored in any of these assays.
DDE Tn6 FP inh: disrupts Tn6 cyclic peptide binding to fibrin D-Dimer-E complex | 370,000 compounds, 0.21% hits | Fibrin DD(E) TRITC-Tn6 fluorescence polarization displacement | P02675 | inhibition, % at 8.3 µM;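 active = inhibition above a per-campaign cutoff: mean of compounds within control limits plus 3 SD, cut at about 15% in these data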;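 note: 0% = median of all compound wells on the plate and 100% = blocking peptide control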
Target sequence (P02675 whole entry, looked up): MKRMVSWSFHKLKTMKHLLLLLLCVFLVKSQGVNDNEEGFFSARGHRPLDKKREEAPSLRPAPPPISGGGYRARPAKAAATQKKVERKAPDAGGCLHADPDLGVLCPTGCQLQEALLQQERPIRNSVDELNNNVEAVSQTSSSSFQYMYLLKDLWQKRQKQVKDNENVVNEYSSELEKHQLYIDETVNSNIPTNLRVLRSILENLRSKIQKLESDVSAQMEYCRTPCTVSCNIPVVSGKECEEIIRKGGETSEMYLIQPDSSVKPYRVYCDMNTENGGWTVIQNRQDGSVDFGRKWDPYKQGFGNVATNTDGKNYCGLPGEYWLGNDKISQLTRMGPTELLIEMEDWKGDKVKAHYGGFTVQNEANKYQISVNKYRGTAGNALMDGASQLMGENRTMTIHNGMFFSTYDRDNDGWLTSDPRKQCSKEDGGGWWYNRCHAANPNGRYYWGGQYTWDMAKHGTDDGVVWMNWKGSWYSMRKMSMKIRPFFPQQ
CRFBP-R2 agonist: CRF-BP/CRF-R2 complex agonism; HEK293 CRF-R2/CRF-BP, calcium dye fluorescence (FLIPR); percent of saturating CRF peptide response; activation, % at 13.2 µM; 350,000 compounds, 0.46% hits; AID 588473;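 active = activation of at least 50%, plus an integration ratio under a set limit after plate pattern correction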;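 note: plate controls were neutral control wells without compound for no effect and CRF at EC100 for full effect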
CRFR2-BP antag: antagonists of CRF-binding protein/CRF-R2 receptor complex; HEK293 CRF-R2/CRF-BP, CRF-induced calcium fluorescence; inhibition, % at 11.8 µM; 350,000 compounds, 0.59% hits; AID 588475;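 active = inhibition of the ligand-induced calcium signal above about 50% at the single tested concentration, limit read from the data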
Tn7 DDE FP: disrupts Tn7 cyclic peptide binding to fibrin D-Dimer-E complex; P02675; inhibition, % at 8.3 µM; 370,000 compounds, 0.13% hits; FP displacement of FITC-Tn7 peptide from fibrin DD(E); 0% = median of compound wells per plate;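 active = inhibition above the mean of compounds falling within the control limits plus 3 SD of them, cut at about 14% in these data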;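 note: 0% = plate median of compound wells and 100% = 10 µM Aha-Tn7 peptide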
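Test system: human clot-derived fibrin DD(E) complex / Quantity: 2 µM final DD(E) protein / Incubation: 10 min plus 3 h, room temperature / Measured by: fluorescence polarization / Benchmarks: high control of 10 µM Aha-Tn7 peptide / Replicates: singlicate testing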
DDE Tn6 FP ctr: DD(E)-Tn6 binding inhibition, counter-screen; shares compounds with DDE Tn6 FP inh; Fibrin DD(E), TRITC-Tn6 fluorescence polarization displacement; 0% = median of compound wells, not DMSO; inhibition, % at 8.3 µM; 680 compounds, 2% hits; AID 720621;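 active = inhibition above the mean of test compounds lying between the control limits plus 3 SD of those, cut at about 14% in these data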;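 note: 0% = median of compound wells and 100% = wells with Aha-Tn7 blocking peptide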
DDE Tn6 confirm: DD(E)-Tn6 binding inhibition, FP confirmation; 680 compounds, 10% hits; shares compounds with DDE Tn6 FP inh; FP displacement of TRITC-Tn6 peptide from DD(E); 0% = per-plate median of test wells; inhibition, % at 8.3 µM;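 active = inhibition above the mean of compounds lying within the control limits plus 3 SD, cut at about 16% in these data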;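 note: 100% = high control wells holding a competing inhibitor peptide at 10 µM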
* marks the source's active call; other numbers are inactive results; · = not tested or not shown; + = active, no number.

SMILES	DDE Tn6 FP inh	CRFBP-R2 agonist	CRFR2-BP antag	Tn7 DDE FP	DDE Tn6 FP ctr	DDE Tn6 confirm
COc1ccc(-c2nc(-c3ccccn3)nc(N3CCN(C)CC3)c2C#N)cc1	17*	0	17	2	5	0
COC(=O)c1cc(Cl)nc2ccccc12	5	1	10	0	·	·
O=C(CSc1ccc(Cl)cc1)N1N=CCC1c1ccccc1 (stereo not given)	7	-2	-3	3	·	·
Cc1cc(C)cc(NC(=S)N2CCN(S(C)(=O)=O)CC2)c1	16*	0	4	6	0	0
COc1ccccc1C(=O)NC(=O)COC(=O)c1ccc(NC(=O)CC#N)cc1	18*	4	5	2	3	-1
CCOC(=O)C(CNc1ccc(O)cc1)NC(=O)c1ccccc1 (stereo not given)	66*	·	·	1	8	10
c1cc(CNc2ccc3c(c2)OCO3)ccn1	16*	6	11	6	-1	-3
CC1CCC/C(=C\Nc2ccc(O)cc2)C1=O (stereo not given)	17*	0	-28	4	-7	-10
COc1cc(NC(=O)CN(C)Cc2cccc(F)c2)c(C)cc1[N+](=O)[O-]	17*	2	2	-2	9	3
COc1ccc(C(=O)OCCN(C)C2CN(Cc3cn(Cc4ccccc4Cl)nn3)S(=O)(=O)C2)cc1OC (stereo not given)	1	·	·	-4	·	·
CCCCn1c(N)c(Br)c(=O)[nH]c1=O	-1	1	-3	1	·	·
Cc1nc2c(c(=O)c3ccccc3n2C)c(=O)n1C1CCCC1	2	·	·	10	·	·
COC(=O)c1cc(Br)c(=O)n(CCN2CCCC2)c1	17*	-2	-25	2	-3	-5
COc1ccc(S[C@]2(C(=O)N3CCOCC3)CC(=O)N(c3ccc(C#N)cc3)[C@@H]2c2ccc(OC)cc2)cc1	-6	·	·	0	·	·
COc1ccc(C(C(=O)NC2CCCCC2)N(C(=O)Cc2c[nH]c3ccccc23)c2ccccc2C)cc1OC (stereo not given)	7	0	12	6	·	·
Cc1cc(C(=O)Nc2ccc(S(=O)(=O)N3CCCC3)cc2)cs1	16*	-3	-27	1	-5	-11
O=C(CSc1nc2ccc(Nc3nc(N4CCOCC4)nc(N4CCOCC4)n3)cc2s1)Nc1ccccc1Cl	6	0	9	-3	·	·
N#CC1=C(N)OC2=C(C(=O)CCC2)C1c1ccccc1 (stereo not given)	7	-1	-12	4	·	·
CCN1C=C(C(=O)OC)C(c2cccc(OC)c2OC)C(C(=O)OC)=C1	17*	-1	4	12	4	1
O=C(Nc1cc(Cl)ccc1F)C1CCCN1S(=O)(=O)c1cccc2cccnc12 (stereo not given)	1	·	·	2	·	·
Cc1cc(C(=O)COc2cccc3cccnc23)c(C)n1C	30*	190*	-136	5	10	6
CN(NC(=O)Nc1ccc(Cl)cc1)c1c(Cl)c(Cl)nn1C	-1	1	-29	3	·	·
Cc1cc2nc3ccc(N(C)C)cc3nc2cc1N	33*	10	-8	3	-9	65*
O=C(NCCc1ccccc1F)c1cc2ccccn2n1	-1	·	·	-1	·	·
O=C(CSc1nnc(-c2ccncc2)n1-c1ccc(Cl)cc1)c1ccc(Cl)c(Cl)c1	9	·	·	-5	·	·
SMILES	DDE Tn6 FP inh	CRFBP-R2 agonist	CRFR2-BP antag	Tn7 DDE FP	DDE Tn6 FP ctr	DDE Tn6 confirm
C/C(=N\NC(=O)c1ccc(Cl)cc1)c1ccc(Br)s1	4	0	-11	1	·	·
Cc1cc(NCCc2c[nH]c3ccccc23)ccc1Nc1cccnc1	-2	·	·	-10	·	·
Cc1ccc(Cl)cc1NC1=C/C(=N\S(=O)(=O)c2cccs2)c2ccccc2C1=O	53*	-2	11	-2	8	6
O=C(Oc1ccc(N(Cc2cccs2)C2=NS(=O)(=O)c3ccccc32)cc1)c1ccc(Cl)cc1	17*	0	5	7	9	3
CC1=[N+](C)c2ccc3ccccc3c2C1(C)C	55*	0	19	-2	-1	8
C[C@H]1C(=O)CC[C@@]23CCCN2C(=O)CCC[C@@H]13	-2	·	·	-2	·	·
Fc1ccc(OCCCn2ccnc2)cc1	-2	-2	7	1	·	·
Cc1ccc(-n2c(CNc3ccc(F)cc3)nnc2SCC(=O)NCc2ccco2)cc1	0	-1	-8	4	·	·
O=c1cc(O)nc(-c2ccccc2)s1	3	3	-4	-2	·	·
CC(=O)c1cccc(OCc2cc(C(=O)N3C[C@@H](C)O[C@@H](C)C3)no2)c1	20*	0	13	3	8	3
CN1CCS/C1=C/C=C1/SC(=S)N(Cc2ccccc2)C1=O	38*	36	-78	-24	-15	16*
COc1cc(OC)c2c(O)c3c(=O)cc(C)oc3c(-c3c(OC)cc4cc5c(c(O)c4c3O)C(=O)CC(C)(O)O5)c2c1 (stereo not given)	-6	·	·	-1	·	·
COc1ccc(C(=O)NNC(=S)NC(=O)c2ccc(Br)o2)cc1OC	-6	10	-9	-1	·	·
COc1ccc(NCc2nnc(SCC(=O)NCc3ccco3)n2-c2ccccc2OC)cc1	17*	0	-8	-7	-3	-4
Cn1c(=O)cc2c3c(c(N4CCCCC4)ccc31)C(=O)c1ccccc1-2	59*	-3	-7	5	2	23*
Cc1nn(-c2ccccc2)c2sc(C(=O)NCc3ccc4c(c3)OCO4)cc12	-2	·	·	2	·	·
O=C(Cc1ccccc1)NC(NNc1ccccc1)(C(F)(F)F)C(F)(F)F	15*	-2	19	-3	14*	7
CC(C)Cn1c2c(c(O)c(C(=O)Nc3ccc(F)cc3)c1=O)CCCC2	16*	6	-38	-3	1	-3
CC1CCc2c(sc(NC(=O)Cn3nc(C(F)(F)F)c4c3CCCCC4)c2C#N)C1 (stereo not given)	17*	-1	0	2	9	7
COC(=O)[C@]12C[C@H](CC(=O)NCCC(C)C)C(=O)N(CCc3ccc(OC)c(OC)c3)C1=C[C@H](COCc1ccccc1)O[C@@H]2C	0	·	·	-1	·	·
COc1cc(C(=O)NNC(=S)NC(=O)c2ccc(Cl)cc2)cc(OC)c1OC	5	35	-9	4	·	·
